Read-outs that look alike come from different tables or passages of the source.

The values below come from paper PMC9420430 (Current Research in Immunology, 2022).

For data set [1], the target named is T1, HLA-A*02:01 (Homo sapiens, UniProt P04439, D140Y/D185E/D98H/E176V/E277Q/G131W/G231S/I119V/I121R/I166T/I218V/L300P/L318F/N151K/N90K/P208A/P217A/Q86G/Q94H/R138H/R169H/T345S). Type of data set: binding. The settings on record: for peptide exchange (in words): NA9 for NV9-FITC on A2, 25 °C.
In data set [2] the test system is A2/NV9. The data set is described as follows: Thermal stability by nanoscale differential scanning fluorimetry, A2/NV9. Also noted: species or system human. As to conditions: no reagent. A general note: DSF heats the sample and reads unfolding from a dye or from intrinsic fluorescence.
The target in data set [3] is disulfide-stabilized HLA-A*02:01 (Y84C/A139C) / beta-2 microglobulin, peptide-free (human). The data set is described as follows: fluorescence polarisation.
Data set [4] concerns A2/IV9. The data set is described as follows: Thermal stability by nanoscale differential scanning fluorimetry, A2/IV9. Also noted: species or system human. The settings on record: no reagent.
Data set [5] concerns A2/NA9. Nature of the data set: Thermal stability by nanoscale differential scanning fluorimetry, A2/NA9. Also noted: species or system human. As to conditions: for destabilization of A2 complex (in words): ethanediol, 20% DMSO, Table S5. A digest of the protocol:
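Refolded, SEC-purified HLA-A2/peptide complex, 4 µM in citrate-phosphate buffer pH 7.6 (187.3 mM Na₂HPO₄, 6.35 mM citric acid). Mixed 1:1 with solvent or dipeptide at 2x test concentration in the same buffer, giving 2 µM complex. nanoDSF in capillaries: ex 280 nm, em 330 and 350 nm, ramp 1.0 °C/min from 15 or 20 °C to 80 °C.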

The target in data set [6] is T1, HLA-A*02:01. Type of data set: binding.
Data set [7] has as its target HLA-A*24:02 (Homo sapiens, UniProt P04439, D101N/D140Y/D185E/E176V/E190D/F33S/G103R/G107R/I119L/I121M/I306V/K335N/L105A/L180Q/L300P/N151K/N90K/Q86E/Q94H/R106L/R138H/R89G/T104I/T345S/V100E/W191G/Y123F). Format: binding. As to conditions: pre-bound TLn9, ethanol vs 10 mM GF, 25 °C. A digest of the protocol:
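Complex (300 nM final) preincubated 15 min with the test compound or 10 mM dipeptide in 50 mM HEPES, 150 mM NaCl, pH 7.5. FITC-labeled incoming peptide added at 100 nM final. Exchange followed in real time by fluorescence anisotropy (ex 494 nm, em 517 nm) at 25 °C.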

The target of data set [8] is HLA-B*07:02 (Homo sapiens, UniProt P01889). Type of data set: binding. As to conditions: pre-bound APGIRDHESA
Data set [9] concerns the target H-2K^b (Mus musculus, UniProt P01901). Type of data set: binding, murine. The settings on record: pre-bound FAPGNYPAL
Data set [10] has as its system β2m. The data set is described as follows: Thermal stability by nanoscale differential scanning fluorimetry, β2m. Set-up: species or system human.
Data set [11] concerns the target disulfide-stabilized HLA-A*02:01 (Y84C/A139C) (Homo sapiens, UniProt P04439, D140Y/D185E/D98H/E176V/E277Q/G131W/G231S/I119V/I121R/I166T/I218V/L300P/L318F/N151K/N90K/P208A/P217A/Q86G/Q94H/R138H/R169H/T345S/A163C/Y108C). Type of data set: binding.

Turning to `CCCO` [1-propanol], the “peptide exchange (in words)” value in data set [1] is given as “ineffective”.

On to NLVPMVATV [NV9], for which the “Tm of complex compared to β2m alone (in words)” value in [2] is “not significantly different from those of β2m alone”.

NLVPK_(TAMRA)VATA (peptide): in data set [3], the fold acceleration of dissociation by 20% ethanol (against no ethanol) was 6 fold.

Turning to `CO` [MeOH, Methanol], the “peptide exchange (in words)” value in data set [1] is given as 20% methanol was only slightly slower.

As for ILKEPVHGV [IV9], the “Tm of complex compared to β2m alone (in words)” value in data set [4] was “not significantly different from those of β2m alone”.

Consider `CCC(C)O` (stereo not shown) [2-butanol], for which, in [1], the “peptide exchange (in words)” value is “ineffective”.

On to `C[S+](C)[O-]` [DMSO, Dimethylsulfoxide], for which the “destabilization of A2 complex (in words)” value in [5] was “destabilizes to an extent similar to 10% ethanol”.

For the compound `CCO` [EtOH, Ethanol], the “peptide exchange (in words)” value is reported as “considerably less than that of 10 mM GM” in data set [6]; “dramatically superior to the dipeptide” in [7]; 10% ethanol showed an acceleration similar to the dipeptide in data set [1]; “also catalyzes exchange” in data set [8]; “also catalyzes exchange” in data set [9]. Moreover, the “lower endpoint anisotropy with temperature increase (in words)” value in [1] (20% ethanol, 25, 32, 37 °C, less A2 available to bind the incoming peptide) is “especially dramatic”. Moreover, the shift in melting temperature (ΔTm) (in general, the change in melting temperature against a reference sample) in data set [5] (A2/NA9, 20% ethanol vs no reagent) was −16.7 °C; in [10] (β2m, 20% solvent vs no reagent), −20.5 °C. Also, the Tm in data set [10] (20% solvent, β2m alone, citrate-phosphate buffer pH 7.6, 1.0 °C/min) came out at 45 °C.

Turning to `OCCO` [EDO, 1,2-Ethanediol], the “peptide exchange (in words)” value in [1] is recorded as “enhanced exchange only to a minor extent”. The “destabilization of A2 complex (in words)” value in [5] is recorded as “destabilizes A2 only slightly”.

With NLVPKTAMRAVATA [NA9-TAM], the “acceleration of dissociation by 20% ethanol” value in [11] is “about six-fold”.
